Measurements published in ChEMBL document CHEMBL2029329, “Synthesis and biological evaluation of 1,4-diaryl-2-azetidinones as specific anticancer agents: activation of adenosine monophosphate activated protein kinase and induction of apoptosis” (J Med Chem, 2012).
The source made the active and inactive calls. The rule behind the calls is not given here.

Tests used:
[1] = test system: HuTu 18; assay: Effect on AKT phosphorylation at ser473 in insulin-stimulated human […] cells at 30 nM after 24 hrs by Western blot analysis; assay type: cell-based
How it was run: (§1)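 HuTu-80 cells were exposed to 30 nM compound for 24 h, with 0.1% DMSO as vehicle. They were then mock treated or stimulated with 10 μg/mL insulin for 10 min. Total RIPA extracts were probed by Western blot for pS473-Akt and total Akt, with vinculin as loading control.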

[2] = molecular target: T1, AMP-activated protein kinase, AMPK (Homo sapiens) (UniProt P54646+O43741+P54619+Q9UGJ0+Q9Y478+Q13131+Q9UGI9); assay: Induction of AMPK-mediated p53 pser15 accumulation in human […] cells at 30 nM after 24 hrs by Western blot analysis; assay type: cell-based
How it was run: (§2)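 HuTu-80 cells were exposed to 30 nM compound for 24 h, with 0.1% DMSO as vehicle. pT172-AMPK and pS792-Raptor were blotted from total RIPA extracts with vinculin for loading. pS15-p53 and total p53 were blotted from nuclear extracts with fibrillarin as nuclear control.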

[3] = Cell cycle arrest in human HuTu 80 cells assessed as accumulation at sub-G1 phase at 30 nM after 48 hrs by propidium iodide-based flow cytometry (reference value: 3.3 %); conditions: HuTu80
[4] = test system: HuTu80; assay: Induction of apoptosis in human HuTu 80 cells assessed as PARP cleavage at 30 nM after 24 hrs by Western blot analysis
[5] = molecular target: T1, AMP-activated protein kinase, AMPK (Homo sapiens); assay: Induction of AMPK phosphorylation at Thr172 residue in human […] cells at 30 nM after 24 hrs by Western blot analysis; assay type: cell-based; how it was run: as §2
[6] = molecular target: T1, AMP-activated protein kinase, AMPK (Homo sapiens); assay: Induction of AMPK-mediated p53 phosphorylation at ser15 residue in human […] cells at 30 nM after 24 hrs by Western blot analysis; assay type: cell-based; how it was run: as §2
[7] = molecular target: T1, AMP-activated protein kinase, AMPK (Homo sapiens); assay: Induction of AMPK phosphorylation at Thr172 residue in human SW48 cells at 30 nM after 16 hrs by Western blot analysis; assay type: cell-based
How it was run: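 SW48 cells were exposed to 30 nM compound for 16 h, with 0.1% DMSO as vehicle. Total RIPA lysates (with protease and phosphatase inhibitors) were blotted for pT172-AMPK and total AMPK.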

[8] = Cell cycle arrest in human HuTu 80 cells assessed as […] at sub-G1 phase at 30 nM by propidium iodide-based flow cytometry; assay type: functional; conditions: HuTu80, TDE = time-dependent effect
[9] = Cell cycle arrest in human HuTu 80 cells assessed as accumulation at G2/M phase at 30 nM after 48 to 72 hrs by propidium iodide-based flow cytometry; assay type: functional; conditions: HuTu80
How it was run: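 HuTu-80 cells were exposed to 30 nM compound for 48 and 72 h, with 0.1% DMSO as vehicle. Cells were trypsinized, washed in PBS, fixed in 75% ethanol at 4 °C and stained with propidium iodide. DNA content was measured by flow cytometry.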

[10] = test system: HuTu80; assay: Induction of apoptosis in human HuTu 80 cells assessed as caspase-3 cleavage at 30 nM after 24 hrs by Western blot analysis
[11] = test system: HeLa; assay: Antiproliferative activity in human HeLa cells assessed as cell viability at 10 uM after 48 hrs by MTT assay; assay type: functional, cell-based
How it was run: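 HeLa cells were kept in DMEM with 10% FBS at 37 °C, 5% CO2. They were seeded, left 24 h, then given 10 μM compound for 48 h. MTT was added for 2 h at 37 °C, formazan solubilized, absorbance read at 570 nm, and viability compared with control cells.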

[12] = test system: HuTu 18; assay: Effect on AKT phosphorylation at ser473 in human […] cells at 30 nM after 24 hrs by Western blot analysis; assay type: cell-based; how it was run: as §1
[13] = molecular target: T1, AMP-activated protein kinase, AMPK (Homo sapiens); assay: Induction of AMPK-mediated raptor phosphorylation at ser792 residue in human […] cells at 30 nM after 24 hrs by Western blot analysis; assay type: cell-based; how it was run: as §2
[14] = Cell cycle arrest in human HuTu 80 cells assessed as […] at sub-G1 phase at 30 nM after 72 hrs by propidium iodide-based flow cytometry (reference value: 4.3 %); assay type: functional; set-up: scale not given: the % may be the effect or the level left; conditions: HuTu80
[15] = Antiproliferative activity in human HuTu 80 cells assessed as cell viability after 72 hrs by MTT assay; assay type: functional, cell-based, HuTu80
How it was run: (§3)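 Each line was grown in its own medium: DMEM for HuTu-80, EMEM/NEAA for MCF-7, EMEM/F12 for SKNBE, DMEM/F12 with 5% FBS for T84, Leibovitz's for the SW lines. Cells were seeded, left 24 h, then exposed to graded concentrations for 72 h. MTT was given 2 h, absorbance read at 570 nm. IC50 is 50% absorbance inhibition versus control, from dose-response curves; mean ± SD of ≥3 independent experiments, each in triplicate.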

[16] = Antiproliferative activity in human renal cancer cells; assay type: functional, cell-based; conditions: Cancer cell lines
[17] = molecular target: Tubulin (Sus scrofa, UniProt P02554+P02550); assay: Inhibition of porcine brain tubulin polymerization after 30 mins by spectrophotometry
How it was run: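 Porcine brain tubulin at 2.5 mg/mL was used in 80 mM PIPES pH 6.9, 1 mM MgCl2, 2 mM EGTA, 10% glycerol, with 1 mM GTP and graded compound (0.2% DMSO vehicle). Turbidity was followed at 340 nm, 37 °C.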

[18] = Antiproliferative activity in human SK-N-BE cells assessed as cell viability after 72 hrs by MTT assay; assay type: functional, cell-based; how it was run: as §3
[19] = test system: SW480; assay: Antiproliferative activity in human SW480 cells assessed as cell viability after 72 hrs by MTT assay; assay type: functional, cell-based; how it was run: as §3
[20] = test system: T84; assay: Antiproliferative activity in human T84 cells assessed as cell viability after 72 hrs by MTT assay; assay type: functional, cell-based; how it was run: as §3
[21] = test system: SW48; assay: Antiproliferative activity in human SW48 cells assessed as cell viability after 72 hrs by MTT assay; assay type: functional, cell-based; how it was run: as §3
[22] = test system: SW-620; assay: Antiproliferative activity in human SW620 cells assessed as cell viability after 72 hrs by MTT assay; assay type: functional, cell-based; how it was run: as §3
[23] = test system: MCF7; assay: Antiproliferative activity in human MCF7 cells assessed as cell viability after 72 hrs by MTT assay; assay type: functional, cell-based; how it was run: as §3
[24] = Antiproliferative activity in human FHs74 cells assessed as cell viability at 10 uM after 72 hrs by MTT assay; assay type: cell-based
How it was run: (§4)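 Normal cells (CCD841CoN in EMEM/NEAA with 10% FBS; FHs74 in DMEM with 10% FBS, EGF 30 ng/mL, insulin 10 μg/mL) were seeded and grown for 24 h at 37 °C, 5% CO2, then given compound at 10 μM. Viability was read by MTT: 2 h at 37 °C, formazan solubilized, absorbance at 570 nm.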

[25] = Antiproliferative activity in human CCD-841-CoN cells assessed as cell viability at 10 uM after 72 hrs by MTT assay; assay type: cell-based; how it was run: as §4

## COc1ccc([C@H]2[C@H](O)C(=O)N2c2cc(OC)cc(OC)c2)cc1 (racemic) [listing 1 of 2 here]
[1]
  Activity: inactive
[2]
  Activity: Active
[3]
  Activity: 28.5%
[4]
  Activity: Active
[5]
  Activity: Active
[6]
  Activity: Active
[7]
  Activity: Active
[8]
  Activity: tde
[9]
  Activity: Active
[10]
  Activity: Active
[11]
  Activity: Active
[12]
  Activity: inactive
[13]
  Activity: Active
[14]
  Activity: 35%

## COc1ccc([C@H]2[C@H](O)C(=O)N2c2cc(OC)c(OC)c(OC)c2)cc1O (stereo in doubt; (-))
[15]; hutu80
  IC50: 590 nM

## COc1ccc([C@@H]2[C@H](O)C(=O)N2c2cc(OC)c(OC)c(OC)c2)cc1[N+](=O)[O-]
[15]; Homo sapiens, HuTu80, 72 h
  IC50: 529 nM
[16]
  IC50: 29.2 nM

## COc1ccc(N2C(=O)[C@@H](O)[C@H]2c2cc(OC)c(OC)c(OC)c2)cc1O (racemic)
[15]; Homo sapiens, HuTu80, 72 h
  IC50: 2550 nM
[11]
  Activity: Active

## COc1ccc([C@@H]2[C@H](O)C(=O)N2c2cc(OC)cc(OC)c2)cc1 (racemic)
[15]; Homo sapiens, HuTu80, 72 h
  IC50: 125 nM
[11]
  Activity: Active

## COc1ccc([C@H]2[C@H](O)C(=O)N2c2cc(OC)cc(OC)c2)cc1 (stereo in doubt; (+))
[17]
  IC50: 1300 nM
[15]; hutu80
  IC50: 8.02 nM
[18]; sk-n-be
  IC50: 1.12 nM
[19]; sw480
  IC50: 16.7 nM
[20]; t84
  IC50: 6.77 nM
[21]; sw48
  IC50: 11.1 nM
[22]; sw-620
  IC50: 8.58 nM
[23]; mcf7
  IC50: 4.01 nM

## COc1ccc([C@H]2[C@H](O)C(=O)N2c2cc(OC)c(OC)c(OC)c2)cc1O (racemic) [listing 1 of 2 here]
[17]
  IC50: 3800 nM
[15]; hutu80
  IC50: 13.4 nM
[18]; sk-n-be
  IC50: 4.2 nM
[19]; Homo sapiens, SW480, 72 h
  IC50: 22.1 nM
[20]; t84
  IC50: 45.4 nM
[21]; Homo sapiens, SW48, 72 h
  IC50: 15.2 nM
[22]; sw-620
  IC50: 13.6 nM
[23]; Homo sapiens, MCF7, 72 h
  IC50: 6.14 nM

## COc1ccc([C@@H]2[C@H](O)C(=O)N2c2cc(OC)c(OC)c(OC)c2)cc1O (racemic)
[15]; Homo sapiens, HuTu80, 72 h
  IC50: 28.8 nM
[11]
  Activity: Active

## COc1ccc([C@H]2[C@H](O)C(=O)N2c2cc(OC)cc(OC)c2)cc1 (racemic) [listing 2 of 2 here]
[17]
  IC50: 3600 nM
[15]; hutu80
  IC50: 9.05 nM
[18]; sk-n-be
  IC50: 2.25 nM
[19]; Homo sapiens, SW480, 72 h
  IC50: 24.2 nM
[24]
  Activity: Non-toxic
[20]; Homo sapiens, T84, 72 h
  IC50: 5.73 nM
[21]; Homo sapiens, SW48, 72 h
  IC50: 12.1 nM
[25]
  Activity: Non-toxic
[22]; Homo sapiens, SW-620, 72 h
  IC50: 6.6 nM
[23]; Homo sapiens, MCF7, 72 h
  IC50: 5.19 nM

## COc1ccc([C@H]2[C@H](O)C(=O)N2c2cc(OC)cc(OC)c2)cc1 (stereo in doubt; (-))
[15]; hutu80
  IC50: 83.5 nM

## COc1ccc([C@H]2[C@H](O)C(=O)N2c2cc(OC)c(OC)c(OC)c2)cc1O (racemic) [listing 2 of 2 here]
[1]
  Activity: inactive
[2]
  Activity: Active
[3]
  Activity: 22.9%
[4]
  Activity: Active
[5]
  Activity: Active
[6]
  Activity: Active
[7]
  Activity: Active
[8]
  Activity: tde
[9]
  Activity: Active
[10]
  Activity: Active
[11]
  Activity: Active
[12]
  Activity: inactive
[13]
  Activity: Active
[14]
  Activity: 32.7%

## COc1ccc(N2C(=O)[C@@H](O)[C@@H]2c2cc(OC)c(OC)c(OC)c2)cc1O (racemic)
[15]; Homo sapiens, HuTu80, 72 h
  IC50: 406 nM
[11]
  Activity: Active

## COc1ccc(/C=C\c2cc(OC)c(OC)c(OC)c2)cc1O [COMBRETASTATIN A4]
[2]
  Activity: Active
[3]
  Activity: 24.6%
[4]
  Activity: Active
[15]; Homo sapiens, HuTu80, 72 h
  IC50: 1.37 nM
[18]; Homo sapiens, SK-N-BE, 72 h
  IC50: 0.58 nM
[19]; Homo sapiens, SW480, 72 h
  IC50: 3.63 nM
[20]; Homo sapiens, T84, 72 h
  IC50: 23.4 nM
[21]; Homo sapiens, SW48, 72 h
  IC50: 3.32 nM
[22]; Homo sapiens, SW-620, 72 h
  IC50: 1.52 nM
[10]
  Activity: Active
[23]; Homo sapiens, MCF7, 72 h
  IC50: 1.11 nM
[11]
  Activity: Active
[14]
  Activity: 34%

## COc1ccc([C@H]2[C@H](O)C(=O)N2c2cc(OC)c(OC)c(OC)c2)cc1O (stereo in doubt; (+))
[17]
  IC50: 1610 nM
[15]; hutu80
  IC50: 3.05 nM
[18]; sk-n-be
  IC50: 1.32 nM
[19]; sw480
  IC50: 12.5 nM
[24]
  Activity: Non-toxic
[20]; t84
  IC50: 20.3 nM
[21]; sw48
  IC50: 9.81 nM
[25]
  Activity: Non-toxic
[22]; sw-620
  IC50: 3.37 nM
[23]; mcf7
  IC50: 4.47 nM

## COc1ccc([C@@H]2[C@H](O)C(=O)N2c2cc(OC)c(OC)c(OC)c2)cc1N
[15]; Homo sapiens, HuTu80, 72 h
  IC50: 101 nM
